Experimental data from ChEMBL document CHEMBL1142648, “Enhancement in antimicrobial activity of 2-(phenyl)-3-(2-butyl-4-chloro-1H-imidazolyl)-5-butylate isoxazolidine” (2005).
≈ marks a conversion by molar mass, not a printed value.

Experiments:
Escherichia coli = assay: Minimum inhibitory concentration against Escherichia coli; type: functional
In short: (§1)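 Broth tube dilution in brain heart infusion broth, 5 mL final volume. Compounds were dissolved in DMSO, diluted 1:9 with water, then serially diluted in medium. Cells were added at a final 2 × 10^3 CFU/mL and incubated at 37 °C for 24 h. Turbidity was read at 640 nm. MIC is the lowest concentration with no growth, confirmed by spreading 10 µL of clear tubes on BHI agar.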

Fusarium verticillioides = assay: Minimum inhibitory concentration against Fusarium moniliforme; type: functional
In short: (§2)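 Fungal MIC by tube dilution in potato dextrose broth, 5 mL final volume. Compounds were taken up in DMSO, diluted 1:9 with water, then serially diluted in medium. Spore suspension was added at a final 2 × 10^3 CFU/mL and incubated at 28 °C for 48 h. Absorbance was read at 640 nm. MIC is the lowest no-growth concentration, checked by subculturing 10 µL onto potato dextrose agar and examining under a microscope.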

Aspergillus niger = assay: Minimum inhibitory concentration against Aspergillus niger; type: functional; in short: as §2
Cephalosporium = assay: Minimum inhibitory concentration against Cephalosporium acremonium; type: functional, Hapsidospora chrysogena; in short: as §2
Staphylococcus aureus = assay: Minimum inhibitory concentration against Staphylococcus aureus; type: functional; in short: as §1
Bacillus subtilis = assay: Minimum inhibitory concentration against Bacillus subtilis; type: functional; in short: as §1
[1] = Escherichia coli, read-out: MIC
[2] = Staphylococcus aureus, read-out: MIC
[3] = Bacillus subtilis, read-out: MIC

## CCCCOC(=O)[C@H]1C[C@@H](c2[nH]c(CCCC)nc2Cl)N(c2ccccc2)O1 (stereo in doubt; A)
Escherichia coli; [1]
  MIC: 10 µg/mL (≈ 24.6 µM)
Fusarium verticillioides
  MIC: 13 µg/mL (≈ 32 µM)
Aspergillus niger
  MIC: 14 µg/mL (≈ 34.5 µM)
Cephalosporium
  MIC: 11 µg/mL (≈ 27.1 µM)
Staphylococcus aureus; [2]
  MIC: 7 µg/mL (≈ 17.2 µM)
Bacillus subtilis; [3]
  MIC: 7 µg/mL (≈ 17.2 µM)

## CCCCOC(=O)[C@H]1C[C@@H](c2[nH]c(CCCC)nc2Cl)N(c2ccccc2)O1 (stereo in doubt; B)
Escherichia coli
  MIC: 11 µg/mL (≈ 27.1 µM)
Fusarium verticillioides
  MIC: 28 µg/mL (≈ 69 µM)
Aspergillus niger
  MIC: 36 µg/mL (≈ 88.7 µM)
Cephalosporium
  MIC: 33 µg/mL (≈ 81.3 µM)
Staphylococcus aureus
  MIC: 8 µg/mL (≈ 19.7 µM)
Bacillus subtilis
  MIC: 7 µg/mL (≈ 17.2 µM)

## CN[C@@H]1[C@H](O[C@H]2[C@H](O[C@H]3[C@H](O)[C@@H](O)[C@H](N=C(N)N)[C@@H](O)[C@@H]3N=C(N)N)O[C@@H](C)[C@]2(O)C=O)O[C@@H](CO)[C@H](O)[C@H]1O [STREPTOMYCIN]
Escherichia coli; [1]
  MIC: 6 µg/mL (≈ 10.3 µM)
Staphylococcus aureus; [2]
  MIC: 3 µg/mL (≈ 5.16 µM)
Bacillus subtilis; [3]
  MIC: 3 µg/mL (≈ 5.16 µM)

## NYSTATIN
Fusarium verticillioides
  MIC: 14 µg/mL
Aspergillus niger
  MIC: 12 µg/mL
Cephalosporium; Hapsidospora chrysogena
  MIC: 11 µg/mL
